{"source": "ChEMBL document CHEMBL1121991", "about": "“4-Aroyl-1,3-dihydro-2H-imidazol-2-ones, a new class of cardiotonic agents” (1982)", "key": {"[1]": {"tested_on": "Canis familiaris", "experiment": "The heart rate was determined after 1.0 mg/kg administration with 20 mg/kg pentobarbital in the dog heart-lung preparation", "type": "functional, Canis lupus familiaris", "outline": "(§1)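 Heart-lung preparation from mongrel dogs anesthetized with pentobarbital 35 mg/kg iv. Failure was induced by adding pentobarbital 20 mg/kg to the blood reservoir, then test agent 1 mg/kg was added. Force, rate, output, stroke volume, left atrial pressure and stroke work were read 10 min later. Five preparations, means ± SE, analysis of variance.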"}, "[2]": {"tested_on": "Canis familiaris", "experiment": "The cardiac contractile force was determined after 1.0 mg/kg administration with 20 mg/kg pentobarbital in the dog heart-lung preparation", "type": "functional, Canis lupus familiaris", "outline": "as §1"}, "[3]": {"tested_on": "Canis familiaris", "experiment": "The cardiac output was determined after 1.0 mg/kg administration with 20 mg/kg pentobarbital in the dog heart-lung preparation", "type": "functional, Canis lupus familiaris", "outline": "as §1"}, "[4]": {"tested_on": "Canis familiaris", "experiment": "(§2) The change in cardiac output was determined after 10 min of 3.0 ug/kg administration in the dog heart-lung preparation", "type": "functional, Canis lupus familiaris", "outline": "(§3)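 Dog heart-lung preparation from mongrel dogs of either sex, 11–19 kg, anesthetized with sodium pentobarbital 35 mg/kg iv. Strain gauge arch on the right ventricle; left atrial pressure by atrial cannula transducer; aortic flow by extracorporeal flow meter. Drug was added to the blood reservoir and measured at 10 min, n = 5–8. Change vs control by paired t test.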"}, "[5]": {"tested_on": "Canis familiaris", "experiment": "as §2", "type": "functional, Canis lupus familiaris", "outline": "as §3", "remark": "listed apart in the source"}, "[6]": {"tested_on": "Canis familiaris", "experiment": "The change in heart rate was determined after 10 min of 0.3 ug/kg administration in the dog heart-lung preparation", "type": "functional, Canis lupus familiaris", "outline": "as §3"}, "[7]": {"tested_on": "Canis familiaris", "experiment": "The change in heart rate was determined after 10 min of 1.0 ug/kg administration in the dog heart-lung preparation", "type": "functional, Canis lupus familiaris", "outline": "as §3"}, "[8]": {"tested_on": "Canis familiaris", "experiment": "The change in heart rate was determined after 10 min of 3.0 ug/kg administration in the dog heart-lung preparation", "type": "functional, Canis lupus familiaris", "outline": "as §3"}, "[9]": {"tested_on": "Canis familiaris", "experiment": "The change in left atrial pressure after 10 min of 0.3 ug/kg administration in the dog heart-lung preparation", "type": "functional, Canis lupus familiaris, Cardiac atrium", "outline": "as §3"}, "[10]": {"tested_on": "Canis familiaris", "experiment": "The change in left atrial pressure was determined after 10 min of 0.3 ug/kg administration in the dog heart-lung preparation", "type": "functional, Canis lupus familiaris, Cardiac atrium", "outline": "as §3"}, "[11]": {"tested_on": "Canis familiaris", "experiment": "The change in left atrial pressure was determined after 10 min of 3.0 ug/kg administration in the dog heart-lung preparation", "type": "functional, Canis lupus familiaris, Cardiac atrium", "outline": "as §3"}, "[12]": {"tested_on": "Canis familiaris", "experiment": "The change in left atrial pressure was determined after 10 min of 3.0 ug/kg administration in the dog heart-lung preparation.", "type": "functional, Canis lupus familiaris, Cardiac atrium", "outline": "as §3"}, "[13]": {"tested_on": "Canis familiaris", "experiment": "The change in cardiac contractile force after 10 min of 3.0 ug/kg administration in the dog heart-lung preparation", "type": "functional, Canis lupus familiaris", "outline": "as §3"}, "[14]": {"tested_on": "Canis familiaris", "experiment": "The change in cardiac contractile force after 1 mg/kg iv administration with 0.5 mg/kg, iv propranolol", "type": "functional, Canis lupus familiaris, Heart", "outline": "(§4)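 Anesthetized dogs, N = 6 per group, given test agent 1 mg/kg iv or isoproterenol 0.1 μg/kg iv, with or without propranolol 0.5 mg/kg iv pretreatment. Percent change from control was recorded for contractile force (strain gauge arch) and for mean arterial BP. Values are means ± SE, compared by Student's t test.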"}, "[15]": {"tested_on": "Canis familiaris", "experiment": "The change in cardiac contractile force after 1 mg/kg iv administration, activity is expressed as % change.", "type": "functional, Canis lupus familiaris, Heart", "outline": "as §4"}, "[16]": {"tested_on": "Canis familiaris", "experiment": "The change in cardiac contractile force was determined after 10 min of 0.3 ug/kg administration in the dog heart-lung preparation", "type": "functional, Canis lupus familiaris", "outline": "as §3"}, "[17]": {"tested_on": "Canis familiaris", "experiment": "The change in cardiac contractile force was determined after 10 min of 1.0 ug/kg administration in the dog heart-lung preparation", "type": "functional, Canis lupus familiaris", "outline": "as §3"}, "[18]": {"tested_on": "Canis familiaris", "experiment": "The change in cardiac contractile force was determined after 10 min of 3.0 ug/kg administration in the dog heart-lung preparation", "type": "functional, Canis lupus familiaris", "outline": "as §3"}, "[19]": {"tested_on": "Canis familiaris", "experiment": "The left atrial pressure was determined after 1.0 mg/kg administration with 20 mg/kg pentobarbital in the dog heart-lung preparation", "type": "functional, Canis lupus familiaris, Cardiac atrium", "outline": "as §1"}, "[20]": {"tested_on": "Canis familiaris", "experiment": "The change in mean arterial blood pressure was determined after 1 mg/kg iv administration", "type": "functional, Canis lupus familiaris", "outline": "as §4"}, "[21]": {"tested_on": "Canis familiaris", "experiment": "The change in mean arterial blood pressure was determined after 1 mg/kg iv administration with 0.5 mg/kg, iv propranolol", "type": "functional, Canis lupus familiaris", "outline": "as §4"}, "[22]": {"tested_on": "Canis familiaris", "experiment": "The stroke volume was determined after 1.0 mg/kg administration with 20 mg/kg pentobarbital in the dog heart-lung preparation", "type": "functional, Canis lupus familiaris", "outline": "as §1"}, "[23]": {"tested_on": "Canis familiaris", "experiment": "Stroke work was determined after 1.0 mg/kg administration with 20 mg/kg pentobarbital in the dog heart-lung preparation", "type": "functional, Canis lupus familiaris", "outline": "as §1"}, "[24]": {"tested_on": "Canis familiaris", "experiment": "The change in stroke volume after 10 min of 1.0 ug/kg administration in the dog heart-lung preparation", "type": "functional, Canis lupus familiaris", "outline": "as §3"}, "[25]": {"tested_on": "Canis familiaris", "experiment": "The change in stroke volume after 10 min of 3.0 ug/kg administration in the dog heart-lung preparation", "type": "functional, Canis lupus familiaris", "outline": "as §3"}, "[26]": {"tested_on": "Canis familiaris", "experiment": "The change in stroke volume was determined after 10 min of 0.3 ug/kg administration in the dog heart-lung preparation", "type": "functional, Canis lupus familiaris", "outline": "as §3"}, "[27]": {"tested_on": "Canis familiaris", "experiment": "The change in stroke volume was determined after 10 min of 1.0 ug/kg administration in the dog heart-lung preparation", "type": "functional, Canis lupus familiaris", "outline": "as §3"}, "[28]": {"tested_on": "Canis familiaris", "experiment": "The change in stroke volume was determined after 10 min of 3.0 ug/kg administration in the dog heart-lung preparation", "type": "functional, Canis lupus familiaris", "outline": "as §3"}, "[29]": {"tested_on": "Canis familiaris", "experiment": "Pharmacological activity for Blood pressure, -20% in anesthetized dog was determined after intravenous administration", "type": "functional, Canis lupus familiaris", "outline": "(§5)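 Anesthetized dogs; contractile force recorded by a left-ventricular Walton-Brodie strain gauge arch, heart rate from lead II EKG, plus blood pressure. Stabilized at least 30 min, then at least three iv doses given, one compound per animal, with return to basal between doses. Doses for +30% force, +15% rate and −20% BP were extrapolated from dose-response curves; geometric mean where repeated.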"}, "[30]": {"tested_on": "Canis familiaris", "experiment": "Pharmacological activity for heart rate +15% in anesthetized dog was determined after intravenous administration", "type": "functional, Canis lupus familiaris", "outline": "as §5"}, "[31]": {"tested_on": "Canis familiaris", "experiment": "Pharmacological activity for Contractile force, +30% in anesthetized dog was determined after intravenous administration", "type": "functional, Canis lupus familiaris", "outline": "as §5"}}, "note": "“And” between values parts separate entries of the source, which are not always exact repeats. Identical values can stand only once.", "data": [{"smiles": "COc1ccc(C(=O)c2[nH]c(O)nc2C)cc1", "values": [{"measurement": "Heart rate", "setting": "[1]", "value": 151, "unit": "beats min-1"}, {"measurement": "Cardiac contractile force", "setting": "[2]", "value": 88, "unit": "g"}, {"measurement": "Cardiac output", "setting": "[3]", "value": 1053, "unit": "mL/min"}, {"measurement": "Change", "setting": "[4]", "value": 46, "unit": "mL/min"}, {"measurement": "Change", "setting": "[5]", "value": 4, "unit": "%"}, {"measurement": "Change", "setting": "[6]", "value": "22% and 14%"}, {"measurement": "Change", "setting": "[7]", "value": "35% and 23%"}, {"measurement": "Change", "setting": "[8]", "value": "41% and 28%"}, {"measurement": "Change", "setting": "[9]", "value": -1.6, "unit": "mmHg"}, {"measurement": "Change", "setting": "[10]", "value": -49, "unit": "%"}, {"measurement": "Change", "setting": "[11]", "value": -43, "unit": "%"}, {"measurement": "Change", "setting": "[12]", "value": -1.1, "unit": "mmHg"}, {"measurement": "Change", "setting": "[13]", "value": 179, "unit": "%"}, {"measurement": "Change", "setting": "[14]", "value": 144, "unit": "%"}, {"measurement": "Change", "setting": "[15]", "value": 127, "unit": "%"}, {"measurement": "Change", "setting": "[16]", "value": "62% and 88%"}, {"measurement": "Change", "setting": "[17]", "value": "96.7% and 121%"}, {"measurement": "Change", "setting": "[18]", "value": 129, "unit": "g"}, {"measurement": "Left atrial pressure", "setting": "[19]", "value": 2.6, "unit": "mmHg"}, {"measurement": "Change", "setting": "[20]", "value": -27, "unit": "%"}, {"measurement": "Change", "setting": "[21]", "value": -33, "unit": "%"}, {"measurement": "Stroke volume", "setting": "[22]", "value": 7, "unit": "mL"}, {"measurement": "Stroke work", "setting": "[23]", "value": 7.7, "unit": "g"}, {"measurement": "Change", "setting": "[24]", "value": -16, "unit": "%"}, {"measurement": "Change", "setting": "[25]", "value": -18, "unit": "%"}, {"measurement": "Change", "setting": "[26]", "value": "-0.7% and -10%"}, {"measurement": "Change", "setting": "[27]", "value": -1.1, "unit": "mL"}, {"measurement": "Change", "setting": "[28]", "value": -1.2, "unit": "mL"}, {"measurement": "Equieffective dose", "setting": "[29]", "value": 0.65, "unit": "mg/kg"}, {"measurement": "Equieffective dose", "setting": "[30]", "value": 0.4, "unit": "mg/kg"}, {"measurement": "Equieffective dose", "setting": "[31]", "value": 0.16, "unit": "mg/kg"}]}]}
